Assay results taken from paper PMC6307981 (Journal of Pharmaceutical Sciences, 2019).

Key:
[1] = Equilibrium solubility of the crystalline compounds; format: physicochemical; settings: 37°C, >24 h, mean ± s.d., n = 3, LLOQ 1 μg/mL
In short: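 Excess crystalline solid (2-3 mg per 1 mL) in water held at 37°C for >24 h. Supernatant cleared by centrifugation at 30,279 × g for ≥20 min, then quantified by HPLC-UV: isocratic C18 column at 50°C, acetonitrile/water 80:20 or 70:30 depending on compound, 1 mL/min, detection at 280 nm, calibration against acetonitrile standards.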

[2] = Metabolic stability in human liver microsomes; format: in vitro ADME
In short: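 Incubated with 0.5 mg/mL human liver microsomes at 1 μM compound in 100 mM KPO4, pH 7.4, started with 1 mM NADPH. Aliquots at 0, 5, 10, 20, 40 and 60 min quenched in cold acetonitrile. Parent remaining measured by LC-MS/MS.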

[3] = format: in vivo, rats (male; Sprague-Dawley); settings: rat
In short: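 Male Sprague-Dawley rats, lightly isoflurane-anaesthetised, got 250 μL dosing solution intratracheally by catheter to the tracheal bifurcation at 0.067, 0.12 or 0.28 mg/kg. Plasma, lung and, in one study, BAL sampled to 24 or 48 h and assayed by LC-MS. Four-compartment model with central lung fixed at 2 g and BAL plus lung summed. M3 used for <LLOQ data; VPC; apparent parameters scaled to 0.3 kg.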

[4] = from human liver microsomes data
[5] = intratracheal, apparent parameter of final model, scaled to 0.3 kg
[6] = intratracheal, final model, scaled to 0.3 kg

## CCCCCCCCCc1nc2cc(Cl)ccc2c(=O)n1N [SEN001, 3-amino-7-chloro-2-nonylquinazolin-4(3H)-one]
[1]
  Solubility in water: <LLOQ
[2]; [4]
  CLH (hepatic clearance): 747.9 mL/min
  EH (hepatic extraction ratio): 0.50
[2]; human liver microsomes, 1 μM compound
  CLint (intrinsic clearance): 1491.7 mL/min
[2]; human, liver microsomes, pH 7.4
  half-life at 1 μM: 54.4 min
[3]; intratracheal 0.067 mg/kg
  Time of distribution equilibrium (lung, BAL, plasma): 2 h
[3]; [5]
  CLC, clearance central: 0.0745 L/h
  CLLP, clearance lung to plasma: 0.0175 L/h
  VC, volume of distribution central: 0.0855 L
[3]; intratracheal, final model (Table 5)
  FBAL, fraction in BAL: 0.980%
[3]; [6]
  QL, intercompartmental clearance lung: 0.00596 L/h
  VLP, volume of distribution deep lung: 0.0582 L
